Assay results taken from ChEMBL document CHEMBL4689842, “EUbOPEN Chemogenomics Library wave 1” (2021).

Tested on: U2OS
Assay: Multiplex assay against U2OS
Assay type: toxicity, cell-based
Conditions: human
Procedure, shortened: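 Cells stained live at seeding with Hoechst33342, BioTracker Green Microtubule Cytoskeleton Dye, MitoTracker Red and Annexin V Alexa Fluor 680 were imaged on a CQ1 microscope at 37°C and 5% CO2 after compound addition. Their classification by CellPathfinder machine-learning gating ran from Hoechst high-intensity objects versus normal cells, to healthy, pyknosed or fragmented nuclei among normal cells, to mitotic or apoptotic among pyknosed cells. Tubulin, mitochondrial-mass and membrane-permeability phenotypes are per cents of healthy-nucleus cells.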

[1] = 12 h, 1 µM, compound concentration 1 uM, replicate 1
[2] = 12 h, 1 µM, compound concentration 1 uM, replicate 2
[3] = 12 h, 10 µM, compound concentration 10 uM, replicate 1
[4] = 12 h, 10 µM, compound concentration 10 uM, replicate 2
[5] = 24 h, 1 µM, compound concentration 1 uM, replicate 1
[6] = 24 h, 1 µM, compound concentration 1 uM, replicate 2
[7] = 24 h, 10 µM, compound concentration 10 uM, replicate 1
[8] = 24 h, 10 µM, compound concentration 10 uM, replicate 2
[9] = 48 h, 1 µM, compound concentration 1 uM, replicate 1
[10] = 48 h, 1 µM, compound concentration 1 uM, replicate 2
[11] = 48 h, 10 µM, compound concentration 10 uM, replicate 1
[12] = 48 h, 10 µM, compound concentration 10 uM, replicate 2

SMILES: O=C(Nc1ccc(-n2nc(-c3cccnc3)cc2C(F)(F)F)cn1)c1ccc(-c2ccccc2)c(F)c1 [BI 2049]
- Population Apoptotic (%) [1]: 63%
- Population Fragmented Nuclei (%) [1]: 12%
- Population Healthy Nuclei (%) [1]: 74%
- Population Hoechst High Intensity Objects (%) [1]: 12%
- Population Membrane Permeable-Phenotype (%) [1]: 6%
- Population Mitochondria Different-Phenotype (%) [1]: 10%
- Population Mitotic Cells (%) [1]: 36%
- Population Normal (%) [1]: 87%
- Population Pyknosed Nuclei (%) [1]: 12%
- Population Tubulin-Different-Phenotype (%) [1]: 12%
- Total Cell Count [1]: 99
- Population Apoptotic (%) [2]: 50%
- Population Fragmented Nuclei (%) [2]: 4%
- Population Healthy Nuclei (%) [2]: 85%
- Population Hoechst High Intensity Objects (%) [2]: 8%
- Population Membrane Permeable-Phenotype (%) [2]: 3%
- Population Mitochondria Different-Phenotype (%) [2]: 7%
- Population Mitotic Cells (%) [2]: 50%
- Population Normal (%) [2]: 91%
- Population Pyknosed Nuclei (%) [2]: 9%
- Population Tubulin-Different-Phenotype (%) [2]: 44%
- Total Cell Count [2]: 69
- Population Apoptotic (%) [3]: 30%
- Population Fragmented Nuclei (%) [3]: 13%
- Population Healthy Nuclei (%) [3]: 69%
- Population Hoechst High Intensity Objects (%) [3]: 9%
- Population Membrane Permeable-Phenotype (%) [3]: 6%
- Population Mitochondria Different-Phenotype (%) [3]: 24%
- Population Mitotic Cells (%) [3]: 70%
- Population Normal (%) [3]: 90%
- Population Pyknosed Nuclei (%) [3]: 17%
- Population Tubulin-Different-Phenotype (%) [3]: 35%
- Total Cell Count [3]: 129
- Population Apoptotic (%) [4]: 0%
- Population Fragmented Nuclei (%) [4]: 18%
- Population Healthy Nuclei (%) [4]: 81%
- Population Hoechst High Intensity Objects (%) [4]: 6%
- Population Membrane Permeable-Phenotype (%) [4]: 4%
- Population Mitochondria Different-Phenotype (%) [4]: 12%
- Population Mitotic Cells (%) [4]: 0%
- Population Normal (%) [4]: 93%
- Population Pyknosed Nuclei (%) [4]: 0%
- Population Tubulin-Different-Phenotype (%) [4]: 8%
- Total Cell Count [4]: 65
- Population Apoptotic (%) [5]: 60%
- Population Fragmented Nuclei (%) [5]: 8%
- Population Healthy Nuclei (%) [5]: 79%
- Population Hoechst High Intensity Objects (%) [5]: 5%
- Population Membrane Permeable-Phenotype (%) [5]: 3%
- Population Mitochondria Different-Phenotype (%) [5]: 6%
- Population Mitotic Cells (%) [5]: 40%
- Population Normal (%) [5]: 94%
- Population Pyknosed Nuclei (%) [5]: 11%
- Population Tubulin-Different-Phenotype (%) [5]: 13%
- Total Cell Count [5]: 136
- Population Apoptotic (%) [6]: 25%
- Population Fragmented Nuclei (%) [6]: 7%
- Population Healthy Nuclei (%) [6]: 83%
- Population Hoechst High Intensity Objects (%) [6]: 7%
- Population Membrane Permeable-Phenotype (%) [6]: 4%
- Population Mitochondria Different-Phenotype (%) [6]: 9%
- Population Mitotic Cells (%) [6]: 75%
- Population Normal (%) [6]: 92%
- Population Pyknosed Nuclei (%) [6]: 8%
- Population Tubulin-Different-Phenotype (%) [6]: 37%
- Total Cell Count [6]: 96
- Population Apoptotic (%) [7]: 34%
- Population Fragmented Nuclei (%) [7]: 10%
- Population Healthy Nuclei (%) [7]: 71%
- Population Hoechst High Intensity Objects (%) [7]: 5%
- Population Membrane Permeable-Phenotype (%) [7]: 6%
- Population Mitochondria Different-Phenotype (%) [7]: 21%
- Population Mitotic Cells (%) [7]: 65%
- Population Normal (%) [7]: 94%
- Population Pyknosed Nuclei (%) [7]: 18%
- Population Tubulin-Different-Phenotype (%) [7]: 19%
- Total Cell Count [7]: 135
- Population Apoptotic (%) [8]: 0%
- Population Fragmented Nuclei (%) [8]: 11%
- Population Healthy Nuclei (%) [8]: 84%
- Population Hoechst High Intensity Objects (%) [8]: 3%
- Population Membrane Permeable-Phenotype (%) [8]: 4%
- Population Mitochondria Different-Phenotype (%) [8]: 13%
- Population Mitotic Cells (%) [8]: 100%
- Population Normal (%) [8]: 96%
- Population Pyknosed Nuclei (%) [8]: 3%
- Population Tubulin-Different-Phenotype (%) [8]: 10%
- Total Cell Count [8]: 82
- Population Apoptotic (%) [9]: 33%
- Population Fragmented Nuclei (%) [9]: 9%
- Population Healthy Nuclei (%) [9]: 82%
- Population Hoechst High Intensity Objects (%) [9]: 5%
- Population Mitochondria Different-Phenotype (%) [9]: 12%
- Population Mitotic Cells (%) [9]: 66%
- Population Normal (%) [9]: 94%
- Population Pyknosed Nuclei (%) [9]: 7%
- Population Tubulin-Different-Phenotype (%) [9]: 10%
- Total Cell Count [9]: 200
- Population Apoptotic (%) [10]: 22%
- Population Fragmented Nuclei (%) [10]: 2%
- Population Healthy Nuclei (%) [10]: 91%
- Population Hoechst High Intensity Objects (%) [10]: 3%
- Population Membrane Permeable-Phenotype (%) [10]: 1%
- Population Mitochondria Different-Phenotype (%) [10]: 10%
- Population Mitotic Cells (%) [10]: 77%
- Population Normal (%) [10]: 96%
- Population Pyknosed Nuclei (%) [10]: 6%
- Population Tubulin-Different-Phenotype (%) [10]: 41%
- Total Cell Count [10]: 146
- Population Apoptotic (%) [11]: 63%
- Population Fragmented Nuclei (%) [11]: 8%
- Population Healthy Nuclei (%) [11]: 74%
- Population Hoechst High Intensity Objects (%) [11]: 3%
- Population Membrane Permeable-Phenotype (%) [11]: 7%
- Population Mitochondria Different-Phenotype (%) [11]: 13%
- Population Mitotic Cells (%) [11]: 36%
- Population Normal (%) [11]: 96%
- Population Pyknosed Nuclei (%) [11]: 17%
- Population Tubulin-Different-Phenotype (%) [11]: 11%
- Total Cell Count [11]: 181
- Population Apoptotic (%) [12]: 11%
- Population Fragmented Nuclei (%) [12]: 7%
- Population Healthy Nuclei (%) [12]: 85%
- Population Hoechst High Intensity Objects (%) [12]: 2%
- Population Membrane Permeable-Phenotype (%) [12]: 3%
- Population Mitochondria Different-Phenotype (%) [12]: 11%
- Population Mitotic Cells (%) [12]: 88%
- Population Normal (%) [12]: 97%
- Population Pyknosed Nuclei (%) [12]: 7%
- Population Tubulin-Different-Phenotype (%) [12]: 6%
- Total Cell Count [12]: 128
